Results collected from several papers.
Each line is one published result; the experiments were not run side by side.
MC4R: Melanocortin receptor 4 (MC4R, Homo sapiens, UniProt P32245)
BCHE: Cholinesterase (BCHE, Homo sapiens, UniProt P06276)

With `CN(CCN1CCC(OC(=O)Nc2ccccc2-c2ccccc2)CC1)C(=O)c1ccc(CN2CCC(C(N)=O)CC2)cc1` the inhibition was 1% (MC4R; ligand displacement; radioligand; 1 µM).
`O=C(Nc1cccnn1)N1CCN([C@@H]2CCOc3cc(C(F)(F)F)ccc32)CC1` gave an inhibition of 10% (Somatostatin receptor type 1 (SSTR1, Homo sapiens, UniProt P30872); cell-free assay; 20 µM).
`C=CCn1c2cc(OC(=O)CCCCN3CCN(Cc4ccccc4C)CC3)ccc2c2ccnc(C)c21` has an inhibition of 39.8% (BCHE; enzyme activity; inhibitor; Ellman; 1 µM).
For `C#Cc1n[nH]c2c(-c3cn(C(C)c4ccccn4)c(=O)[nH]c3=O)cc(F)cc12` (stereo not shown), the inhibition was 0.5% (Fibroblast growth factor receptor 4 (FGFR4, Homo sapiens, UniProt P22455); enzyme activity; inhibitor; 1 µM).
With `CC(C)N1CCC[C@H]1CNC(=O)c1cn(C2CCCC2)c(=O)c2c1c1ccccc1n2C` the inhibition was 22% (Cysteinyl leukotriene receptor 1 (CYSLTR1, Homo sapiens, UniProt Q9Y271); ligand displacement; radioligand; 10 µM).
For `[C-]#[O+]`, the inhibition was 70% (Catalase (CAT, Bos taurus, UniProt P00432); enzyme activity; inhibitor; 1 mM).
The inhibition of `COc1ccc2c(c1)[nH]c1c(C)nccc12` is reported as 25.7% (BCHE; enzyme activity; inhibitor; Ellman; 1 µM).
The inhibition of `COc1ccc(S(=O)(=O)N2CCCCC2)cc1C` is reported as less than 30% (MC4R; ligand displacement; radioligand; 10 µM).
`C=CCn1c2cc(OC(=O)CCCCN3CCN(Cc4ccccc4Cl)CC3)ccc2c2ccnc(C)c21` has an inhibition of 46.1% (BCHE; enzyme activity; inhibitor; Ellman; 1 µM).
`COc1cc(CNC(=O)CCCC/C=C/C(C)C)ccc1O` has an inhibition of 32.3% (DNA dC->dU-editing enzyme APOBEC-3B (Homo sapiens, UniProt Q9UH17); enzyme activity; inhibitor; fluorescence; 100 µM).
The inhibition of `Cn1cc(-c2cccc(N3CCc4c(sc5c4CC(C)(C)C5)C3=O)c2CO)cc(Nc2ccncn2)c1=O` is reported as 53% (Tyrosine-protein kinase Fgr (FGR, Homo sapiens, UniProt P09769); enzyme activity; inhibitor; 1 µM).
With `COc1cc(Nc2ncc(F)c(Nc3ccc4c(n3)NC(=O)C(C)(C)O4)n2)cc(OC)c1OC` the inhibition was 86% (Interferon-induced, double-stranded RNA-activated protein kinase (EIF2AK2, Homo sapiens, UniProt P19525); binding; competition with immobilised ligand; 10 µM).
For `C=CCn1c2cc(OC(=O)CCCCN3CCN(Cc4cccc(F)c4)CC3)ccc2c2ccnc(C)c21`, the inhibition was 17.3% (BCHE; enzyme activity; inhibitor; Ellman; 1 µM).
